Data on 51 compounds can be found in ChEMBL document CHEMBL4251564, “Development of noviomimetics that modulate molecular chaperones and manifest neuroprotective effects” (Eur J Med Chem, 2018).

Format in all cases: cell-based
For assay [1], the species on record is Rattus norvegicus. The assay is described as follows: Inhibition of HSP90 in rat 50B11 cells assessed as increase in Hsp70 protein expression at 0.03 to 3 uM after 24 hrs by immunoblot assay. The procedure, abridged:
(§1)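 Nontransfected 50B11 cells exposed 24 h to compound, with DMSO as negative control. Hsp70 detected by immunoblot; densitometry reports fold induction over DMSO. Mean ±SEM, n >2.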
A general note: A western blot detects proteins with antibodies after separation by electrophoresis.

For assay [2], the species on record is Rattus norvegicus. The assay is described as follows: Inhibition of HSP90 in rat 50B11 cells transfected with human HSPA1A promoter assessed as induction of human Hsp70 expression at 10 to 1000 nM incubated for 16 hrs by luciferase reporter gene assay.
The species entered for assay [3] is Rattus norvegicus. The assay is described as follows: Inhibition of HSP90 in rat 50B11 cells assessed as improvement in mitochondrial bioenergetics by measuring suppression of H2O2-induced reduction in oxygen consumption rate at 1 uM after 24 hrs by XF96 extracellular flux analyzer based method. Put shortly:
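50B11 cells seeded in high-glucose DMEM with 10% FBS; after 12 h switched to high-glucose DMEM with 1% FBS plus 1.0 μM compound or DMSO for 24 h, then stressed with 0.5 mM H2O2 for 2 h. Intact-cell OCR and ECAR read on XF96 extracellular flux analyzer; maximal respiratory capacity from FCCP response; significance versus H2O2 alone, p<0.05.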

The species named for assay [4] is Rattus norvegicus. The assay is described as follows: Inhibition of HSP90 in rat 50B11 cells assessed as increase in Hsp70 protein expression at 1 uM after 24 hrs by immunoblot assay. Put shortly: as §1
For assay [5], the species on record is Rattus norvegicus. Briefly: Inhibition of HSP90 in rat 50B11 cells assessed as decrease in c-jun protein expression at 1 uM incubated for 24 hrs followed by 10% FBS exposure for 2 hrs by Western blot analysis. Put shortly:
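50B11 cells held in serum-free medium 24 h to arrest cycle and lower c-Jun, then given vehicle or 1.0 μM compound for 24 h; c-Jun induced by 10% FBS medium for 2 h. Lysates immunoblotted for c-Jun with actin control; densitometry gives fold change normalized to serum-free-then-serum control. Mean ±SEM, n >2.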

The source made the active and inactive calls. No cut-off for these calls is given here.

Consider `CC(=O)NCCc1cc(C)c(OC2CCC(OCc3ccccc3C)CC2)cc1-c1cccc(F)c1` (configuration not stated), for which, in the assay filed under Rattus norvegicus [1], the inhibition result was “inactive”. Still for that read-out and setting: to `CC(=O)NCCc1ccc(OC2CCC(OCc3ccc(Cl)cc3)CC2)c(O)c1-c1cccc(F)c1` (configuration not stated) belongs “Active”. In the case of `CC(=O)NCCc1ccc(OC2CCC(OCc3ccccc3F)CC2)cc1-c1cccc(F)c1` (configuration not stated), the inhibition result in the assay filed under Rattus norvegicus [2] was “Active”. Consider `CO[C@@H]1[C@@H](O)[C@@H](O)[C@H](Oc2ccc(CCNC(C)=O)c(-c3cccc(F)c3)c2)OC1(C)C`, for which the inhibition result in the assay filed under Rattus norvegicus [1] and in the assay listed under Rattus norvegicus [3] was “Active” in each case. On to `CC(=O)NCCc1ccc(OC2CCC(OCc3c(Cl)cccc3Cl)CC2)cc1-c1cccc(F)c1` (configuration not stated), for which, in the assay listed under Rattus norvegicus [2], the inhibition entry is “Active”. In the assay listed under Rattus norvegicus [4], the inhibition result is “inactive”.

In the case of `COc1ccccc1COC1CCC(Oc2cc(O)c(CCNC(C)=O)c(-c3cccc(F)c3)c2)CC1` (configuration not stated), the inhibition result in the assay listed under Rattus norvegicus [1] and in the assay filed under Rattus norvegicus [5] was “Active” each time.

For the compound `CC(=O)NCCc1ccc(OC2CCC(OCc3ccc(Cl)cc3Br)CC2)cc1-c1cccc(F)c1` (configuration not stated), the inhibition result in the assay listed under Rattus norvegicus [2] was “Active”. Regarding `COc1cc(Cl)ccc1COC1CCC(Oc2ccc(CCNC(C)=O)c(-c3cccc(F)c3)c2)CC1` (configuration not stated), the inhibition entry in the assay filed under Rattus norvegicus [2] is “Active”. The inhibition result in the assay filed under Rattus norvegicus [4] is “inactive”.

`COc1ccccc1COc1ccc2cc(NC(C)=O)c(=O)oc2c1C`: in the assay listed under Rattus norvegicus [2], the inhibition result was “inactive”.

As for `CC(=O)NCCc1ccc(OC2CCC(OCc3ccc4ccccc4c3)CC2)cc1-c1cccc(F)c1` (configuration not stated), the inhibition entry in the assay listed under Rattus norvegicus [2] is “Active”. With `CC(=O)NCCc1ccc(OC2CCC(OCc3ccc(C(F)(F)F)cc3)CC2)cc1-c1cccc(F)c1` (configuration not stated), the inhibition entry in the assay listed under Rattus norvegicus [2] is “Active”. Besides, the inhibition result in the assay listed under Rattus norvegicus [4] was “inactive”. Consider `COc1ccccc1COC1CCC(Oc2ccc(CCNC(C)=O)c(-c3cccc(F)c3)c2O)CC1` (configuration not stated), for which the inhibition entry in the assay filed under Rattus norvegicus [1] is “Active”.

Take `CC(=O)NCCc1ccc(OC2CCC(OCc3ccc(Br)cc3)CC2)c(O)c1-c1cccc(F)c1` (configuration not stated): the inhibition entry in the assay listed under Rattus norvegicus [1] and in the assay filed under Rattus norvegicus [5] was “Active” in each case. `CC(=O)NCCc1ccc(OC2CCC(OCc3ccccc3C)CC2)cc1-c1cccc(F)c1` (configuration not stated): the inhibition result in the assay listed under Rattus norvegicus [2] was “Active”. Turning to `COc1cc(OC2CCC(OCc3ccccc3C)CC2)cc(-c2cccc(F)c2)c1CCNC(C)=O` (configuration not stated), the inhibition result in the assay filed under Rattus norvegicus [1] is “Active”.

On to `CC(=O)NCCc1ccc(OC2CCC(OCc3ccccc3)CC2)c(O)c1-c1cccc(F)c1` (configuration not stated), for which, in the assay filed under Rattus norvegicus [1], the inhibition result was “Active”. Consider `CC(=O)NCCc1ccc(OC2CCC(OCc3ccc(C)cc3)CC2)cc1-c1cccc(F)c1` (configuration not stated), for which the inhibition result in the assay listed under Rattus norvegicus [2] is “Active”. Still for that read-out and setting: to `CC(=O)NCCc1ccc(OC2CCC(OCc3ccc(Br)cc3)CC2)cc1-c1cccc(F)c1` (configuration not stated) belongs “Active”; to `CC(=O)NCCc1ccc(OC2CCC(OCc3ccc(C(C)(C)C)cc3)CC2)cc1-c1cccc(F)c1` (configuration not stated), “Active”.

Take `COc1ccccc1COC1CCC(Oc2ccc(CCNC(C)=O)c(-c3cccc(F)c3)c2)CC1` (configuration not stated): the inhibition entry in the assay filed under Rattus norvegicus [4] was “Active”. Regarding `COc1cc(OC2CCC(OCc3ccc(Cl)cc3)CC2)cc(-c2cccc(F)c2)c1CCNC(C)=O` (configuration not stated), the inhibition result in the assay listed under Rattus norvegicus [1], in the assay listed under Rattus norvegicus [5] and in the assay listed under Rattus norvegicus [3] was “Active” throughout.

With `CC(=O)Nc1cc2ccc(OCc3ccc(Cl)cc3)c(C)c2oc1=O`, the inhibition entry in the assay filed under Rattus norvegicus [2] was “inactive”. For the compound `CC(=O)NCCc1ccc(OC2CCC(OCc3ccccc3C)CC2)c(O)c1-c1cccc(F)c1` (configuration not stated), in the assay filed under Rattus norvegicus [1], the inhibition result was “Active”. Same read-out and setting: to `CC(=O)NCCc1c(O)cc(OC2CCC(OCc3ccc(Br)cc3)CC2)cc1-c1cccc(F)c1` (configuration not stated) belongs “Active”.

`CC(=O)NCCc1ccc(OC2CCC(OCc3cccc(Cl)c3)CC2)cc1-c1cccc(F)c1` (configuration not stated): the inhibition result in the assay filed under Rattus norvegicus [2] is “Active”. For `COc1cc(OC2CCC(OCc3ccc(Br)cc3)CC2)cc(-c2cccc(F)c2)c1CCNC(C)=O` (configuration not stated), the inhibition entry in the assay listed under Rattus norvegicus [1] and in the assay filed under Rattus norvegicus [5] was “Active” in each case. For `CC(=O)NCCc1cc(C)c(OC2CCC(OCc3ccccc3)CC2)cc1-c1cccc(F)c1` (configuration not stated), the inhibition result in the assay filed under Rattus norvegicus [1] is “inactive”. The same measure, in the same setting: to `CC(=O)NCCc1c(O)cc(OC2CCC(OCc3ccccc3C)CC2)cc1-c1cccc(F)c1` (configuration not stated) belongs “Active”. With `CC(=O)Nc1cc2ccc(O)c(C)c2oc1=O`, the inhibition entry in the assay filed under Rattus norvegicus [2] was “inactive”. For `CC(=O)NCCc1ccc(OC2CCC(OCc3ccccc3Br)CC2)cc1-c1cccc(F)c1` (configuration not stated), the inhibition result in the assay filed under Rattus norvegicus [2] and in the assay listed under Rattus norvegicus [4] was “Active” in each case.

As for `CC(=O)NCCc1ccc(OC2CCC(OCc3ccc(Cl)cc3)CC2)cc1-c1cccc(F)c1` (configuration not stated), the inhibition entry in the assay filed under Rattus norvegicus [2] is “Active”. The inhibition entry in the assay filed under Rattus norvegicus [4] is “inactive”. In the same order, the values of `CC(=O)NCCc1ccc(OC2CCC(OCc3ccccc3Cl)CC2)cc1-c1cccc(F)c1` (configuration not stated) are “Active” and “Active”.

For the compound `CC(=O)NCCc1ccc(OC2CCC(OCc3ccc(F)cc3)CC2)cc1-c1cccc(F)c1` (configuration not stated), the inhibition result in the assay filed under Rattus norvegicus [2] was “Active”.

With `CC(=O)NCCc1ccc(OC2C=CC(OCc3ccc(Cl)cc3)CC2)cc1-c1cccc(F)c1` (configuration not stated), the inhibition result in the assay filed under Rattus norvegicus [2] and in the assay filed under Rattus norvegicus [4] was “Active” each time. `COc1ccccc1COC1CCC(Oc2cc(OC)c(CCNC(C)=O)c(-c3cccc(F)c3)c2)CC1` (configuration not stated): the inhibition entry in the assay listed under Rattus norvegicus [1] is “Active”. As for `COc1ccc(COC2CCC(Oc3ccc(CCNC(C)=O)c(-c4cccc(F)c4)c3)CC2)cc1` (configuration not stated), the inhibition entry in the assay listed under Rattus norvegicus [2] was “Active”.

Consider `COc1cc(O[C@@H]2OC(C)(C)[C@H](OC)[C@@H](O)[C@H]2O)cc(-c2cccc(F)c2)c1CCNC(C)=O`, for which the inhibition result in the assay listed under Rattus norvegicus [5] is “Active”.

Take `COc1cccc(COC2CCC(Oc3ccc(CCNC(C)=O)c(-c4cccc(F)c4)c3)CC2)c1` (configuration not stated): the inhibition result in the assay filed under Rattus norvegicus [2] is “Active”. Still for that read-out and setting: to `CC(=O)Nc1cc2ccc(OCc3ccccc3Br)c(C)c2oc1=O` belongs “inactive”. Regarding `CC(=O)NCCc1cc(C)c(OC2CCC(OCc3ccc(Br)cc3)CC2)cc1-c1cccc(F)c1` (configuration not stated), the inhibition entry in the assay filed under Rattus norvegicus [1] is “inactive”. Regarding `COc1ccccc1COC1CCC(Oc2cc(-c3cccc(F)c3)c(CCNC(C)=O)cc2C)CC1` (configuration not stated), the inhibition result in the assay listed under Rattus norvegicus [1] is “inactive”. Consider `CC(=O)NCCc1ccc(O)cc1-c1cccc(F)c1`, for which the inhibition entry in the assay filed under Rattus norvegicus [2] is “inactive”. For `CC(=O)NCCc1c(O)cc(OC2CCC(OCc3ccccc3)CC2)cc1-c1cccc(F)c1` (configuration not stated), the inhibition result in the assay listed under Rattus norvegicus [1] and in the assay listed under Rattus norvegicus [5] was “Active” throughout.

For `CC(=O)Nc1cc2ccc(OCc3ccccc3)c(C)c2oc1=O`, the inhibition result in the assay filed under Rattus norvegicus [2] is “inactive”. `CO[C@@H]1[C@@H](O)[C@@H](O)[C@H](Oc2cc(O)c(CCNC(C)=O)c(-c3cccc(F)c3)c2)OC1(C)C`: the inhibition entry in the assay listed under Rattus norvegicus [5] was “Active”. Turning to `COc1cc(C)ccc1COC1CCC(Oc2ccc(CCNC(C)=O)c(-c3cccc(F)c3)c2)CC1` (configuration not stated), the inhibition entry in the assay listed under Rattus norvegicus [2] is “Active”.

As for `CC(=O)NCCc1ccc(OC2CCC(OCc3ccccc3)CC2)cc1-c1cccc(F)c1` (configuration not stated), the inhibition entry in the assay filed under Rattus norvegicus [2] and in the assay listed under Rattus norvegicus [3] was “Active” throughout. In the case of `CC(=O)NCCc1c(O)cc(OC2CCC(OCc3ccc(Cl)cc3)CC2)cc1-c1cccc(F)c1` (configuration not stated), the inhibition result in the assay listed under Rattus norvegicus [1] was “Active”.

As to `CO[C@@H]1[C@@H](O)[C@@H](O)[C@H](Oc2cc(-c3cccc(F)c3)c(CCNC(C)=O)cc2C)OC1(C)C`, in the assay filed under Rattus norvegicus [1], the inhibition result was “Active”.

In the case of `COc1cc(OC2CCC(OCc3ccccc3)CC2)cc(-c2cccc(F)c2)c1CCNC(C)=O` (configuration not stated), in the assay filed under Rattus norvegicus [1], the inhibition entry is “Active”. For `CC(=O)NCCc1ccc(OC2CCC(OCc3ccc(Cl)cc3)[C@@H](O)[C@H]2O)cc1-c1cccc(F)c1` (some centres not stated), the inhibition result in the assay listed under Rattus norvegicus [2] and in the assay listed under Rattus norvegicus [4] was “Active” throughout.
